From ChEMBL document CHEMBL3351394 (J Med Chem, 2014)
Calls of active or inactive are those of the source. No cut-off for these calls is given here.

target: T1, Bile acid receptor (Homo sapiens) (UniProt Q96RI1); assay: Antagonist activity at human FXR expressed in human HeLa cells assessed as inhibition of receptor activation by BSEP promoter-driven firefly luciferase reporter gene assay relative to untreated control; assay type: cell-based; conditions: concentration not given here
T1 sequence (whole entry): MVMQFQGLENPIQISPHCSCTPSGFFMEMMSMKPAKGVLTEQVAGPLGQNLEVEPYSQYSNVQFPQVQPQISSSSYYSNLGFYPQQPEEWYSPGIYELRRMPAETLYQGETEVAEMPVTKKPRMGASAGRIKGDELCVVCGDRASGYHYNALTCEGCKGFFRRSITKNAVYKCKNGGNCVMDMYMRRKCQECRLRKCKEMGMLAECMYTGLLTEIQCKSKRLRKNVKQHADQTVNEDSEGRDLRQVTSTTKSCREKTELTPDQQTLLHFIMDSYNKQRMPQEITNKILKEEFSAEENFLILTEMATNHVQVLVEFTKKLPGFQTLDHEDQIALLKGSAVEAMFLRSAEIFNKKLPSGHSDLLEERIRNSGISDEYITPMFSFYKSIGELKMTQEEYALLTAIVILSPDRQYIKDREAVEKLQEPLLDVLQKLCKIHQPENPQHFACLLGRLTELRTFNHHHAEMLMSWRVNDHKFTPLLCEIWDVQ
Outline: (§1)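 HeLa cells were calcium-phosphate transfected with pcDNA3-hFXR, pSG5-hRXR, a BSEP-promoter firefly luciferase (BSEP-pGL3) and pRL-SV40, then kept in 0.5% charcoal-stripped FCS. 24 h post-transfection, compound in 0.1% DMSO was added for 24 h; in antagonist mode it was given in competition with GW4064. Dual-luciferase firefly/renilla RLU gave fold over untreated and activity relative to 3 μM GW4064. Triplicate wells, ≥3 independent runs.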

In order of rising inhibition:
1. COc1ccc(NC(=O)c2ccc(C(C)(C)C)cc2)c(C(=O)Nc2cccc(C(=O)O)c2)c1  10%
2. CC(C)(C)c1ccc(C(=O)Nc2ccc(Cl)cc2C(=O)Nc2cccc(C(=O)O)c2)cc1  15%

target: T1, Bile acid receptor (Homo sapiens); assay: Agonist activity at FXR in human HepG2 cells assessed as induction of BSEP mrNA expression at 3 uM by quantitative PCR method; assay type: cell-based; conditions: not given
Outline: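 HepG2 cells were seeded at 2 × 10⁶ per well. After 24 h they were switched to MEM with 1% charcoal-stripped FCS, and 24 h later dosed with compound (0.1, 0.3, 1, 3, 10 μM; 0.1% DMSO final) for 24 h. Total RNA was reverse transcribed and analysed by qPCR, GAPDH-normalized, ΔΔCt method. Samples were run in duplicate in ≥4 independent experiments.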

Molecule CC(C)c1onc(-c2c(Cl)cccc2Cl)c1COc1ccc(/C=C/c2cccc(C(=O)O)c2)c(Cl)c1 has an Activity of 1520%.

target: T2, Bile acid receptor (Homo sapiens, UniProt Q96RI1); assay: Agonist activity at human FXR expressed in human HeLa cells assessed as receptor activation by BSEP promoter-driven firefly luciferase reporter gene assay; assay type: cell-based; conditions: hela
T2 sequence (Q96RI1 whole entry): T1 sequence (whole entry)

CC(C)(C)c1ccc(NC(=O)c2ccccc2NC(=O)c2cccc(C(=O)O)c2)cc1 was tested, and the EC50 was “Not Active”.

same assay, conditions: read-out: EC50

In order of falling EC50:
1. O=C(O)c1cccc(NC(=O)c2ccccc2NC(=O)c2ccc3c(c2)OCO3)c1  10000 nM
2. O=C(O)c1cccc(NC(=O)c2ccccc2NC(=O)c2ccc(C(F)(F)F)cc2)c1  6900 nM
3. O=C(/C=C/c1ccccc1)Nc1ccccc1C(=O)Nc1cccc(C(=O)O)c1  5200 nM
4. O=C(O)c1cccc(NC(=O)c2ccccc2NC(=O)c2ccc(C(F)(F)F)c(F)c2)c1  5000 nM
5. O=C(O)c1cccc(NC(=O)c2ccccc2NC(=O)c2ccc3c(c2)OCCO3)c1  4900 nM
6. COc1ccc(C(=O)O)cc1NC(=O)c1ccccc1NC(=O)c1ccc(C(C)(C)C)cc1  4700 nM
7. O=C(O)c1cccc(NC(=O)c2ccccc2NC(=O)c2ccc(Br)cc2)c1  3700 nM
8. CC(C)(C)c1ccc(C(=O)Nc2ccccc2C(=O)Nc2cccc(-c3nnn[nH]3)c2)cc1  2900 nM
9. CC(C)(C)c1ccc(C(=O)Nc2ccccc2C(=O)Nc2cc(C(=O)O)ccc2Cl)cc1  1100 nM
10. CC(C)(C)c1ccc(C(=O)Nc2ccccc2C(=O)Nc2cc(C(=O)O)ccc2F)cc1  480 nM
11. CC(=O)c1cccc(NC(=O)c2ccccc2NC(=O)c2ccc(C(C)(C)C)cc2)c1  480 nM
12. CC(C)(C)c1ccc(C(=O)Nc2ccccc2C(=O)Nc2cccc(CC(=O)O)c2)cc1  420 nM
13. COc1cccc(NC(=O)c2ccccc2NC(=O)c2ccc(C(C)(C)C)cc2)c1  380 nM
14. CC(C)(C)c1ccc(C(=O)Nc2ccccc2C(=O)Nc2cccc(C(=O)O)c2)cc1  280 nM
15. CC(C)(C)c1ccc(C(=O)Nc2ccccc2C(=O)Nc2ccc(Cl)c(C(=O)O)c2)cc1  280 nM
16. CC(C)(C)c1ccc(C(=O)Nc2ccccc2C(=O)Nc2cccc(C#N)c2)cc1  230 nM
17. CSc1cccc(NC(=O)c2ccccc2NC(=O)c2ccc(C(C)(C)C)cc2)c1  200 nM
18. CC(C)(C)c1ccc(C(=O)Nc2ccccc2C(=O)Nc2ccc(Br)c(C(=O)O)c2)cc1  150 nM
19. Cc1ccc(NC(=O)c2ccc(Cl)cc2NC(=O)c2ccc(C(C)(C)C)cc2)cc1C(=O)O  110 nM
20. COc1ccc(C(=O)Nc2ccc(C)c(C(=O)O)c2)c(NC(=O)c2ccc(C(C)(C)C)cc2)c1  87 nM
21. CC(C)(C)c1ccc(C(=O)Nc2ccccc2C(=O)Nc2cccc(C(N)=O)c2)cc1  74 nM
22. COc1ccc(NC(=O)c2ccccc2NC(=O)c2ccc(C(C)(C)C)cc2)cc1OC  71 nM
23. CC(C)(C)c1ccc(C(=O)Nc2ccccc2C(=O)Nc2cccc(CCC(=O)O)c2)cc1  64 nM
24. Cc1ccc(C(=O)Nc2cccc(C(=O)O)c2)c(NC(=O)c2ccc(C(C)(C)C)cc2)c1  61 nM
25. CC(C)(C)c1ccc(C(=O)Nc2cc(Br)ccc2C(=O)Nc2cccc(C(=O)O)c2)cc1  48 nM
26. CC(C)(C)c1ccc(C(=O)Nc2cc(Cl)ccc2C(=O)Nc2cccc(C(=O)O)c2)cc1  47 nM
27. COc1ccc(NC(=O)c2ccccc2NC(=O)c2ccc(C(C)(C)C)cc2)cc1C(=O)O  47 nM
28. Cc1ccc(NC(=O)c2ccccc2NC(=O)c2ccc(C(C)(C)C)cc2)cc1C(=O)O  45 nM
29. Cc1ccc(C(=O)Nc2ccc(C)c(C(=O)O)c2)c(NC(=O)c2ccc(C(C)(C)C)cc2)c1  43 nM
30. Cc1c(NC(=O)c2ccccc2NC(=O)c2ccc(C(C)(C)C)cc2)cccc1C(=O)O  42 nM

target: T2, Bile acid receptor; assay: Antagonist activity at human FXR expressed in human HeLa cells assessed as inhibition of receptor activation by BSEP promoter-driven firefly luciferase reporter gene assay; assay type: cell-based; conditions: not given; outline: as §1

In order of falling IC50:
1. COc1ccc(NC(=O)c2ccc(C(C)(C)C)cc2)c(C(=O)Nc2cccc(C(=O)O)c2)c1  15100 nM
2. CC(C)(C)c1ccc(C(=O)Nc2ccc(Cl)cc2C(=O)Nc2cccc(C(=O)O)c2)cc1  12300 nM

target: T1, Bile acid receptor (Homo sapiens); assay: Agonist activity at human FXR expressed in human HeLa cells assessed as receptor activation at 30 uM by BSEP promoter-driven firefly luciferase reporter gene assay relative to 3 uM GW4064; assay type: cell-based; conditions: not given; outline: as §1

In the case of O=C(Cc1ccccc1)Nc1ccccc1C(=O)Nc1cccc(C(=O)O)c1, the Activity is reported as “inactive”.
In the case of CC(C)(C)c1ccc(C(=O)Nc2ccccc2C(=O)Nc2ccc([N+](=O)[O-])c(C(=O)O)c2)cc1, the Activity is reported as “inactive”.
For CC(C)(C)c1ccc(C(=O)Nc2cc([N+](=O)[O-])ccc2C(=O)Nc2cccc(C(=O)O)c2)cc1, the Activity was “inactive”.
For COc1cc(NC(=O)c2ccccc2NC(=O)c2ccc(C(C)(C)C)cc2)cc(OC)c1OC, the Activity was “inactive”.
In the case of CC(C)(C)c1ccc(C(=O)Nc2c(Cl)cccc2C(=O)Nc2cccc(C(=O)O)c2)cc1, the Activity is reported as “inactive”.
In the case of Nc1ccccc1C(=O)Nc1cccc(C(=O)O)c1, the Activity is reported as “inactive”.
For CC(C)(C)c1ccc(C(=O)Nc2cccc(Cl)c2C(=O)Nc2cccc(C(=O)O)c2)cc1, the Activity was “inactive”.
For COc1ccc(NC(=O)c2ccc(C(C)(C)C)cc2)c(C(=O)Nc2cccc(C(=O)O)c2)c1, the Activity was “inactive”.
In the case of Cc1ccc(C(=O)O)cc1NC(=O)c1ccccc1NC(=O)c1ccc(C(C)(C)C)cc1, the Activity is reported as “inactive”.
O=C(O)c1cccc(NC(=O)c2ccccc2NC(=O)c2cc(C(F)(F)F)cc(C(F)(F)F)c2)c1 was tested, and the Activity was “inactive”.
